Reference: ChEMBL document CHEMBL3272249, “Esters of N-tert-butylarterenol. Long-acting new bronchodilators with reduced cardiac effects” (J Med Chem, 1976)

Legend:
Canis familiaris [1] = assay: Cardiotoxicity in spontaneously respiring dog assessed as time of increase in heart rate at 150 to 300 mg/kg, it relative to control; type: toxicity, organism-based, Canis lupus familiaris; parameters: dose 150-300 mg/kg, route endotracheal; settings: in vivo, inhaled_or_intranasal
Outline: (§1)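 Anesthetized, spontaneously respiring dogs. Heart rate monitored by lead II EKG; blood pressure from right femoral artery by pressure transducer. Rise in heart rate (beats/min) scored ±=5-15, +=20-40, ++=40-60, +++=>60, n>4/dose; duration of the rise in h. Drug stocks freshly made in distilled water, diluted in physiological saline, kept on ice.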

Canis familiaris [2] = assay: Bronchodilator activity in dog assessed as time of inhibition of carbachol or histamine-induced bronchoconstriction at 0.35 to 2 mg/kg, iv relative to control; type: functional, Canis lupus familiaris; settings: dose mg/kg 0.35-2
Outline: (§2)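 Dog with airway cannulated through a nonbreathing valve. Bronchoconstriction induced by iv carbachol (2–4 µg/kg) or histamine diphosphate (20–50 µg/kg); airway pressure recorded by pressure transducer. Each compound tested against both agonists in different animals, and results were combined and averaged. Bronchodilation = % inhibition of control constriction; degree scored as +, ++, +++ (20-45, 45-70, >70%) from higher dose, ≥3 dogs/dose; duration in h.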

Canis familiaris [3] = assay: Cardiotoxicity in spontaneously respiring dog assessed as degree of increase in heart rate at 50 to 300 mg/kg, id relative to control; type: toxicity, organism-based, Canis lupus familiaris; parameters: dose 50-300 mg/kg, route intraduodenal; settings: in vivo, other; outline: as §1
Canis familiaris [4] = assay: Bronchodilator activity in dog assessed as degree of inhibition of carbachol or histamine-induced bronchoconstriction at 50 to 300 mg/kg, id relative to control; type: functional, Canis lupus familiaris; settings: dose mg/kg 50-300; route intraduodenal; outline: as §2
Canis familiaris [5] = assay: Bronchodilator activity in dog assessed as degree of inhibition of carbachol or histamine-induced bronchoconstriction at 150 to 300 mg/kg, it relative to control; type: functional, Canis lupus familiaris; settings: dose mg/kg 150-300; route endotracheal; outline: as §2
Canis familiaris [6] = assay: Cardiotoxicity in spontaneously respiring dog assessed as time of increase in heart rate at 50 to 300 mg/kg, id relative to control; type: toxicity, organism-based, Canis lupus familiaris; parameters: dose 50-300 mg/kg, route intraduodenal; settings: in vivo, other; outline: as §1
Canis familiaris [7] = assay: Bronchodilator activity in dog assessed as time of inhibition of carbachol or histamine-induced bronchoconstriction at 50 to 300 mg/kg, id relative to control; type: functional, Canis lupus familiaris; settings: dose mg/kg 50-300; route intraduodenal; outline: as §2
Canis familiaris [8] = assay: Bronchodilator activity in dog assessed as time of inhibition of carbachol or histamine-induced bronchoconstriction at 150 to 300 mg/kg, it relative to control; type: functional, Canis lupus familiaris; settings: dose mg/kg 150-300; route endotracheal; outline: as §2
Canis familiaris [9] = assay: Cardiotoxicity in spontaneously respiring dog assessed as degree of increase in heart rate at 0.35 to 2 mg/kg, iv relative to control; type: toxicity, organism-based, Canis lupus familiaris; parameters: dose 0.35-2 mg/kg, route intravenous; settings: in vivo; outline: as §1
Canis familiaris [10] = assay: Cardiotoxicity in spontaneously respiring dog assessed as degree of increase in heart rate at 150 to 300 mg/kg, it relative to control; type: toxicity, organism-based, Canis lupus familiaris; parameters: dose 150-300 mg/kg, route endotracheal; settings: in vivo, inhaled_or_intranasal; outline: as §1
Canis familiaris [11] = assay: Bronchodilator activity in dog assessed as degree of inhibition of carbachol or histamine-induced bronchoconstriction at 0.35 to 2 mg/kg, iv relative to control; type: functional, Canis lupus familiaris; settings: dose mg/kg 0.35-2; outline: as §2
Canis familiaris [12] = assay: Cardiotoxicity in spontaneously respiring dog assessed as time of increase in heart rate at 0.35 to 2 mg/kg, iv relative to control; type: toxicity, organism-based, Canis lupus familiaris; parameters: dose 0.35-2 mg/kg, route intravenous; settings: in vivo; outline: as §1
Canis familiaris [13] = assay: Cardiotoxicity in spontaneously respiring dog assessed as time of increase in heart rate at 0.3 to 2 mg/kg, iv relative to control; type: toxicity, organism-based, Canis lupus familiaris; parameters: dose 0.3-2 mg/kg, route intravenous; settings: in vivo
Outline: (§3)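 Anesthetized, spontaneously respiring dogs. Heart rate was taken from a lead II EKG, and blood pressure from the right femoral artery by transducer. The increase in heart rate (beats/min) was scored on a graded scale with more than 4 dogs per dose, and its duration was recorded. Drugs were dissolved fresh in distilled water, diluted in physiological saline and kept on ice.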

Canis familiaris [14] = assay: Cardiotoxicity in spontaneously respiring dog assessed as degree of increase in heart rate at 0.3 to 2 mg/kg, iv relative to control; type: toxicity, organism-based, Canis lupus familiaris; parameters: dose 0.3-2 mg/kg, route intravenous; settings: in vivo; outline: as §3
Canis familiaris [15] = assay: Bronchodilator activity in dog assessed as time of inhibition of carbachol or histamine-induced bronchoconstriction at 125 to 250 mg/kg, it relative to control; type: functional, Canis lupus familiaris; settings: dose mg/kg 125-250; route endotracheal; outline: as §2
Canis familiaris [16] = assay: Bronchodilator activity in dog assessed as time of inhibition of carbachol or histamine-induced bronchoconstriction at 0.3 to 2 mg/kg, iv relative to control; type: functional, Canis lupus familiaris; settings: dose mg/kg 0.3-2; outline: as §2
Canis familiaris [17] = assay: Bronchodilator activity in dog assessed as degree of inhibition of carbachol or histamine-induced bronchoconstriction at 125 to 250 mg/kg, it relative to control; type: functional, Canis lupus familiaris; settings: dose mg/kg 125-250; route endotracheal; outline: as §2
Canis familiaris [18] = assay: Cardiotoxicity in spontaneously respiring dog assessed as degree of increase in heart rate at 125 to 150 mg/kg, it relative to control; type: toxicity, organism-based, Canis lupus familiaris; parameters: dose 125-150 mg/kg, route endotracheal; settings: in vivo, inhaled_or_intranasal; outline: as §3
Canis familiaris [19] = assay: Cardiotoxicity in spontaneously respiring dog assessed as degree of increase in heart rate at 50 to 240 mg/kg, id relative to control; type: toxicity, organism-based, Canis lupus familiaris; parameters: dose 50-240 mg/kg, route intraduodenal; settings: in vivo, other; outline: as §3
Canis familiaris [20] = assay: Bronchodilator activity in dog assessed as degree of inhibition of carbachol or histamine-induced bronchoconstriction at 50 to 240 mg/kg, id relative to control; type: functional, Canis lupus familiaris; settings: dose mg/kg 50-240; route intraduodenal; outline: as §2
Canis familiaris [21] = assay: Bronchodilator activity in dog assessed as time of inhibition of carbachol or histamine-induced bronchoconstriction at 50 to 240 mg/kg, id relative to control; type: functional, Canis lupus familiaris; settings: dose mg/kg 50-240; route intraduodenal; outline: as §2
Canis familiaris [22] = assay: Cardiotoxicity in spontaneously respiring dog assessed as time of increase in heart rate at 125 to 250 mg/kg, it relative to control; type: toxicity, organism-based, Canis lupus familiaris; parameters: dose 125-250 mg/kg, route endotracheal; settings: in vivo, inhaled_or_intranasal; outline: as §3
Canis familiaris [23] = assay: Bronchodilator activity in dog assessed as degree of inhibition of carbachol or histamine-induced bronchoconstriction at 0.3 to 2 mg/kg, iv relative to control; type: functional, Canis lupus familiaris; settings: dose mg/kg 0.3-2; outline: as §2
Canis familiaris [24] = assay: Cardiotoxicity in spontaneously respiring dog assessed as time of increase in heart rate at 50 to 240 mg/kg, id relative to control; type: toxicity, organism-based, Canis lupus familiaris; parameters: dose 50-240 mg/kg, route intraduodenal; settings: in vivo, other
Outline: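 Anesthetized, spontaneously respiring dogs. Heart rate monitored by lead II EKG, with blood pressure taken from the right femoral artery by pressure transducer and recorded on a polygraph. Drug stocks made fresh in distilled water, diluted in physiological saline and kept on ice. Dosing was iv, id or it as listed. The duration of the heart-rate increase was recorded in h, with more than 4 dogs per dose.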

Canis familiaris [25] = assay: Bronchodilator activity in dog assessed as time of inhibition of carbachol or histamine-induced bronchoconstriction at 250 to 1000 mg/kg, it relative to control; type: functional, Canis lupus familiaris; settings: dose mg/kg 250-1000; route endotracheal
Outline: (§4)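 Dog airway model: anesthetized, cannulated via a nonbreathing valve, with airway pressure changes recorded after iv carbachol (2–4 μg/kg) or histamine diphosphate (20–50 μg/kg) challenge, each agonist in different animals. Compounds were given iv, intraduodenally or intratracheally from fresh aqueous stocks diluted in saline. Duration (h) of inhibition of induced bronchoconstriction was followed, and the two agonist datasets were pooled.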

Canis familiaris [26] = assay: Cardiotoxicity in spontaneously respiring dog assessed as degree of increase in heart rate at 20 to 40 mg/kg, iv relative to control; type: toxicity, organism-based, Canis lupus familiaris; parameters: dose 20-40 mg/kg, route intravenous; settings: in vivo; outline: as §3
Canis familiaris [27] = assay: Cardiotoxicity in spontaneously respiring dog assessed as degree of increase in heart rate at 160 mg/kg, id relative to control; type: toxicity, organism-based, Canis lupus familiaris; parameters: dose 160 mg/kg, route intraduodenal; settings: in vivo, other; outline: as §3
Canis familiaris [28] = assay: Bronchodilator activity in dog assessed as time of inhibition of carbachol or histamine-induced bronchoconstriction at 20 to 40 mg/kg, iv relative to control; type: functional, Canis lupus familiaris; settings: dose mg/kg 20-40; outline: as §4
Canis familiaris [29] = assay: Cardiotoxicity in spontaneously respiring dog assessed as time of increase in heart rate at 250 to 1000 mg/kg, it relative to control; type: toxicity, organism-based, Canis lupus familiaris; parameters: dose 250-1000 mg/kg, route endotracheal; settings: in vivo, inhaled_or_intranasal; outline: as §3
Canis familiaris [30] = assay: Bronchodilator activity in dog assessed as degree of inhibition of carbachol or histamine-induced bronchoconstriction at 20 to 40 mg/kg, iv relative to control; type: functional, Canis lupus familiaris; settings: dose mg/kg 20-40
Outline: (§5)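 Anesthetized dogs, trachea cannulated with a nonbreathing valve. Bronchoconstriction induced by iv carbachol (2–4 μg/kg) or histamine diphosphate (20–50 μg/kg) in separate animals, and airway pressure recorded by transducer. Drug stocks were made fresh in distilled water, diluted in saline and kept on ice. Read-out was percent inhibition of control constriction, averaged over at least three dogs per dose at the higher dose. Carbachol and histamine data were combined.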

Canis familiaris [31] = assay: Cardiotoxicity in spontaneously respiring dog assessed as time of increase in heart rate at 20 to 40 mg/kg, iv relative to control; type: toxicity, organism-based, Canis lupus familiaris; parameters: dose 20-40 mg/kg, route intravenous; settings: in vivo; outline: as §3
Canis familiaris [32] = assay: Cardiotoxicity in spontaneously respiring dog assessed as degree of increase in heart rate at 250 to 1000 mg/kg, it relative to control; type: toxicity, organism-based, Canis lupus familiaris; parameters: dose 250-1000 mg/kg, route endotracheal; settings: in vivo, inhaled_or_intranasal; outline: as §3
Canis familiaris [33] = assay: Bronchodilator activity in dog assessed as degree of inhibition of carbachol or histamine-induced bronchoconstriction at 250 to 1000 mg/kg, it relative to control; type: functional, Canis lupus familiaris; settings: dose mg/kg 250-1000; route endotracheal; outline: as §5
Canis familiaris [34] = assay: Bronchodilator activity in dog assessed as degree of inhibition of carbachol or histamine-induced bronchoconstriction at 160 mg/kg, id relative to control; type: functional; settings: Canis lupus familiaris, route intraduodenal; outline: as §5
Canis familiaris [35] = assay: Cardiotoxicity in spontaneously respiring dog assessed as time of increase in heart rate at 160 mg/kg, id relative to control; type: toxicity, organism-based, Canis lupus familiaris; parameters: dose 160 mg/kg, route intraduodenal; settings: in vivo, other; outline: as §3
Canis familiaris [36] = assay: Bronchodilator activity in dog assessed as time of inhibition of carbachol or histamine-induced bronchoconstriction at 160 mg/kg, id relative to control; type: functional, Canis lupus familiaris; settings: route intraduodenal; outline: as §4

## CC(C)(C)NC[C@H](O)c1ccc(O)c(O)c1
Canis familiaris [1]
  Time: 1 h
Canis familiaris [2]
  Time: >1 h
Canis familiaris [3]
  Activity: 40%
Canis familiaris [4]
  inhibition (INH): 45%
Canis familiaris [5]
  inhibition (INH): >70%
Canis familiaris [6]
  Time: 3 h
Canis familiaris [7]
  Time: 3 h
Canis familiaris [8]
  Time: <2 h
Canis familiaris [9]
  Activity: 40%
Canis familiaris [10]
  Activity: 20%
Canis familiaris [11]
  inhibition (INH): >70%
Canis familiaris [12]
  Time: < 0.25 h

## CC(C)NCC(O)c1ccc(O)c(O)c1 (stereo unspecified) [ISOPROTERENOL]
Canis familiaris [13]
  Time: < 0.25 h
Canis familiaris [14]
  Activity: > 60%
Canis familiaris [15]
  Time: <1 h
Canis familiaris [16]
  Time: <1 h
Canis familiaris [17]
  inhibition (INH): >70%
Canis familiaris [18]
  Activity: 20%
Canis familiaris [19]
  Activity: 40%
Canis familiaris [20]
  inhibition (INH): 20%
Canis familiaris [21]
  Time: <2 h
Canis familiaris [22]
  Time: 1 h
Canis familiaris [23]
  inhibition (INH): >70%
Canis familiaris [24]
  Time: 2 h

## COc1ccc(C(=O)Oc2ccc([C@@H](O)CNC(C)(C)C)cc2OC(C)=O)cc1.CS(=O)(=O)O
Canis familiaris [25]
  Time: >6 h
Canis familiaris [26]
  Activity: 20%
Canis familiaris [27]
  Activity: 20%
Canis familiaris [28]
  Time: >4 h
Canis familiaris [29]
  Time: < 1 h
Canis familiaris [30]
  inhibition (INH): >70%
Canis familiaris [31]
  Time: 2 h
Canis familiaris [32]
  Activity: 5%
Canis familiaris [33]
  inhibition (INH): >70%
Canis familiaris [34]
  inhibition in vivo at 160 mg/kg: > 70%
Canis familiaris [35]
  Time: < 3 h
Canis familiaris [36]
  Time: >5 h
